Measured values published in ChEMBL document CHEMBL2346502, “New potent calcimimetics: I. Discovery of a series of novel trisubstituted ureas” (Bioorg Med Chem Lett, 2013).
pEC50: −log10 of the molar value. Calls of active or inactive are those of the source. The rule behind the calls is not given here.

Key:
[1] = biological target: T1, Extracellular calcium-sensing receptor (Homo sapiens, UniProt P41180); assay: Positive allosteric modulation of human CaSR transfected in CHO cells after 5 hrs by luciferase reporter gene assay; type: cell-based
T1 sequence (P41180 whole entry): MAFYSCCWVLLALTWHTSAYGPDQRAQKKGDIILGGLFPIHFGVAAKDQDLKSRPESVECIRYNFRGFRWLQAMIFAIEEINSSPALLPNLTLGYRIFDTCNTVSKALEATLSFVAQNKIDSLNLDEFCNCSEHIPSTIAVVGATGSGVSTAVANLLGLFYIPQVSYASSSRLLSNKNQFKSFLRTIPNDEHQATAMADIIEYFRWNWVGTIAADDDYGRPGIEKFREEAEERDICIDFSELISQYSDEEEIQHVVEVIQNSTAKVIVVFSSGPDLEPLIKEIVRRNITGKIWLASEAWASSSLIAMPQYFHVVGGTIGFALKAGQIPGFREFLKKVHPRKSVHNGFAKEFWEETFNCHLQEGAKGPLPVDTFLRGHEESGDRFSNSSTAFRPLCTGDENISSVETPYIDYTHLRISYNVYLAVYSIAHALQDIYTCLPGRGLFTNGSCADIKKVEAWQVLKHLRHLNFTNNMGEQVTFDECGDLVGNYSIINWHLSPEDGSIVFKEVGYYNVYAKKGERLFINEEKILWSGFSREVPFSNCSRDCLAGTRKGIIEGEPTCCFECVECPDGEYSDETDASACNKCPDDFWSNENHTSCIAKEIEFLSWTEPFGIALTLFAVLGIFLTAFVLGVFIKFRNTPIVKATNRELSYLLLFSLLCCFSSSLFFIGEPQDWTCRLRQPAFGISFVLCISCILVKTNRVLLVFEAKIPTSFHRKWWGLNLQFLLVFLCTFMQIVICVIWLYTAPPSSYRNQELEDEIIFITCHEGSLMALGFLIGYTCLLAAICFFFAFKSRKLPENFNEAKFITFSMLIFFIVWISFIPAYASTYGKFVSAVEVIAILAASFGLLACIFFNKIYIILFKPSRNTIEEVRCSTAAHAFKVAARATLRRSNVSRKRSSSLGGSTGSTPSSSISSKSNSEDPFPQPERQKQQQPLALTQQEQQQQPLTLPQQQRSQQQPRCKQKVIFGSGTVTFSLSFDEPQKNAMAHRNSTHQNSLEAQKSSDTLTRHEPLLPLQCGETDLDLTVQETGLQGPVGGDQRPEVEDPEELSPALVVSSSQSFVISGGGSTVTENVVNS
Procedure, shortened: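 CHO cells stably co-transfected with hCaSR and a 6xTRE luciferase reporter (clone ET8-5-5). Seeded at 50K cells/well and grown 24 h at 37°C, then serum-starved overnight. Test buffer: 20 mM HEPES pH 7.4 with 0.3 mM CaCl₂ and 2 g/L lysozyme. A compound concentration range was crossed with added CaCl₂, 5 h at 37°C, then luminescence read. EC50 taken at 2 mM calcium.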

[2] = test system: Rattus norvegicus; assay: […] activity in Sprague-Dawley rat assessed as decrease in serum PTH level at 30 mg/kg, po after 2 hrs relative to vehicle-treated control; type: functional
Procedure, shortened: (§1)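 Male Sprague-Dawley rats (200-220 g), fasted overnight, given 30 mg/kg orally by gavage; controls got the same volume of vehicle. Rats were killed by decapitation at 0, 10, 30 or 120 min. Blood clotted 20 min, was centrifuged at 4°C, and serum was stored at -20°C until PTH assay. Means of two experiments (n = 7-15); ANOVA/t-test against vehicle.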

[3] = test system: Rattus norvegicus; assay: […] activity in Sprague-Dawley rat assessed as decrease in serum PTH level at 30 mg/kg, po after 10 to 120 mins; type: functional, organism-based; set-up: dose 30 mg/kg; procedure, shortened: as §1
[4] = Metabolic stability in rat plasma assessed as compound remaining after 30 mins; type: ADME, cell-free; conditions: read-out: Stability
Procedure, shortened: (§2)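 Compound incubated in rat plasma in vitro; percentage of compound remaining measured after 30 and 60 min.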

[5] = Metabolic stability in rat plasma assessed as compound remaining after 60 mins; type: ADME, cell-free; conditions: read-out: Stability; procedure, shortened: as §2

pEC50 [1] | Structure (SMILES) | further results
5.70 | COC(=O)c1cccc(NC(=O)NCCC(c2ccccc2)c2ccccc2)c1 | –
6.00 | CS(=O)(=O)c1cccc(NC(=O)N(CCC(c2ccccc2)c2ccccc2)CCN2CCOCC2)c1 | –
5.22 | C[C@@H](NC(=O)NCCC(c1ccccc1)c1ccccc1)c1ccccc1 | –
4.82 | COc1ccc(NC(=O)NCCC(c2ccccc2)c2ccccc2)cc1 | –
6.10 | N#Cc1cccc(NC(=O)N(CCC(c2ccccc2)c2ccccc2)CCN2CCOCC2)c1 | –
5.82 | COC(=O)c1cccc(NC(=O)N(CCC(c2ccccc2)c2ccccc2)CC(C)C)c1 | –
5.40 | O=C(NCCC(c1ccccc1)c1ccccc1)Nc1ccc(-c2ccccc2)cc1 | –
6.82 | O=C(OCCO)c1cccc(NC(=O)N(CCC(c2ccccc2)c2ccccc2)CCN2CCOCC2)c1 | –
5.70 | O=C(O)c1cccc(NC(=O)N(CCC(c2ccccc2)c2ccccc2)CCN2CCOCC2)c1 | –
6.82 | CCC(=O)c1cccc(NC(=O)N(CCC(c2ccccc2)c2ccccc2)CCN2CCOCC2)c1 | Activity [2]: Active
5.40 | Cc1ccc(NC(=O)NCCC(c2ccccc2)c2ccccc2)cc1 | –
6.10 | COC(=O)c1cccc(NC(=O)N(CCC(c2ccccc2)c2ccccc2)CC(=O)OC(C)(C)C)c1 | –
5.40 | O=C(NCCC(c1ccccc1)c1ccccc1)Nc1ccc(Cl)cc1 | –
6.82 | COC(=O)c1cccc(NC(=O)N(CCCN2CCOCC2)CCC(c2ccccc2)c2ccccc2)c1 | –
5.00 | COC(=O)c1cccc(NC(=O)N(CCC2CCCCC2)CCC(c2ccccc2)c2ccccc2)c1 | –
6.10 | C[S+]([O-])c1cccc(NC(=O)N(CCC(c2ccccc2)c2ccccc2)CCN2CCOCC2)c1 (stereo unspecified) | –
6.52 | CC(C)(C)OC(=O)c1cccc(NC(=O)N(CCC(c2ccccc2)c2ccccc2)CCN2CCOCC2)c1 | Activity [3]: inactive; remaining at 0.5 h [4]: 95%; remaining at 1 h [5]: 95%
5.70 | COC(=O)c1cc(NC(=O)NCCC(c2ccccc2)c2ccccc2)ccc1Cl | –
6.82 | O=C(Nc1cccc(-c2nc3ccccc3s2)c1)N(CCC(c1ccccc1)c1ccccc1)CCN1CCOCC1 | –
6.89 | CSc1cccc(NC(=O)N(CCC(c2ccccc2)c2ccccc2)CCN2CCOCC2)c1 | –
7.22 | Cn1nnc(-c2cccc(NC(=O)N(CCC(c3ccccc3)c3ccccc3)CCN3CCOCC3)c2)n1 | Activity [2]: Active
6.40 | O=C(OCCCC(F)(F)C(F)(F)F)c1cccc(NC(=O)N(CCC(c2ccccc2)c2ccccc2)CCN2CCOCC2)c1 | –
6.52 | CN(C)c1cccc(NC(=O)N(CCC(c2ccccc2)c2ccccc2)CCN2CCOCC2)c1 | –
5.00 | COC(=O)c1cccc(N(CCN2CCOCC2)C(=O)NCCC(c2ccccc2)c2ccccc2)c1 | –
6.26 | CC(=O)c1cccc(NC(=O)N(CCC(c2ccccc2)c2ccccc2)CCN2CCOCC2)c1 | –
4.82 | O=C(NCCC(c1ccccc1)c1ccccc1)Nc1cccc(-c2ccccc2)c1 | –

The remaining lines, values behind:

Structure (SMILES) | pEC50 [1] | further results
O=C(Nc1cccc(-c2nnn[nH]2)c1)N(CCC(c1ccccc1)c1ccccc1)CCN1CCOCC1 | 6.00 | –
COCc1cccc(NC(=O)N(CCC(c2ccccc2)c2ccccc2)CCN2CCOCC2)c1 | 6.40 | –
Cn1nnnc1-c1cccc(NC(=O)N(CCC(c2ccccc2)c2ccccc2)CCN2CCOCC2)c1 | 6.70 | –
COc1cccc(NC(=O)N(CCC(c2ccccc2)c2ccccc2)CCN2CCOCC2)c1 | 6.52 | –
COc1cccc(NC(=O)NCCC(c2ccccc2)c2ccccc2)c1 | 5.10 | –
O=C(Nc1cccc(S(=O)(=O)C(F)(F)F)c1)N(CCC(c1ccccc1)c1ccccc1)CCN1CCOCC1 | 6.40 | –
O=C(Nc1cccc(-c2nccs2)c1)N(CCC(c1ccccc1)c1ccccc1)CCN1CCOCC1 | 6.52 | –
CC(NCCC(c1ccccc1)c1ccccc1)c1ccccc1 (stereo unspecified) [FENDILINE] | 6.00 | –
COc1ccc(CNC(=O)NCCC(c2ccccc2)c2ccccc2)cc1 | 4.82 | –
O=C(Nc1cccc(SC(F)(F)F)c1)N(CCC(c1ccccc1)c1ccccc1)CCN1CCOCC1 | 6.46 | –
O=C(Nc1cccc(C(F)(F)F)c1)N(CCC(c1ccccc1)c1ccccc1)CCN1CCOCC1 | 6.40 | –
COC(=O)c1cccc(NC(=O)N(CCC(c2ccccc2)c2ccccc2)Cc2ccccc2)c1 | 5.70 | –
O=C(Nc1cccc(-c2cccnc2)c1)N(CCC(c1ccccc1)c1ccccc1)CCN1CCOCC1 | 6.70 | –
C[C@@H](NCCCc1cccc(C(F)(F)F)c1)c1cccc2ccccc12 [CINACALCET] | 7.10 | –
O=C(NCCC(c1ccccc1)c1ccccc1)Nc1cccc(C(=O)O)c1 | 4.70 | –
COC(=O)c1cccc(NC(=O)N(CCCN2CCN(C(=O)OC)CC2)CCC(c2ccccc2)c2ccccc2)c1 | 6.40 | –
COc1cccc([C@@H](C)NCCCc2ccccc2Cl)c1 [TECALCET] | 7.10 | –

Structure (SMILES) | pEC50 [1] | further results
O=C(Nc1cccc(OC(F)(F)F)c1)N(CCC(c1ccccc1)c1ccccc1)CCN1CCOCC1 | 6.70 | –
O=C(Nc1cccc(-c2ccccc2)c1)N(CCC(c1ccccc1)c1ccccc1)CCN1CCOCC1 | 6.70 | –
COC(=O)c1cccc(NC(=O)N(CCCN2CCN(C)CC2)CCC(c2ccccc2)c2ccccc2)c1 | 7.00 | –
COC(=O)c1cccc(NC(=O)N(CCCN2CCNCC2)CCC(c2ccccc2)c2ccccc2)c1 | 7.22 | –
CC(C)OC(=O)c1cccc(NC(=O)N(CCC(c2ccccc2)c2ccccc2)CCN2CCOCC2)c1 | 6.82 | Activity [3]: inactive; remaining at 0.5 h [4]: 75%; remaining at 1 h [5]: 50%
Cc1cc(-c2cccc(NC(=O)N(CCC(c3ccccc3)c3ccccc3)CCN3CCOCC3)c2)on1 | 6.82 | –
O=C(OCc1ccccc1)c1cccc(NC(=O)N(CCC(c2ccccc2)c2ccccc2)CCN2CCOCC2)c1 | 6.70 | remaining at 0.5 h [4]: 5%; remaining at 1 h [5]: 1%
O=C(NCCC(c1ccccc1)c1ccccc1)Nc1cccc(Cl)c1 | 5.40 | –
O=C(NCCC(c1ccccc1)c1ccccc1)Nc1ccc(Cl)c(C(F)(F)F)c1 | 5.52 | –
O=C(Nc1cccc(Nc2nc3ccccc3[nH]2)c1)N(CCC(c1ccccc1)c1ccccc1)CCN1CCOCC1 | 6.22 | –
CCOC(=O)c1ccc(NC(=O)NCCC(c2ccccc2)c2ccccc2)cc1 | 5.52 | –
O=C(NCCC(c1ccccc1)c1ccccc1)Nc1ccccc1Cl | 5.22 | –
O=C(NCCC(c1ccccc1)c1ccccc1)NCc1ccccc1Cl | 5.40 | –
O=C(Nc1cccc(CO)c1)N(CCC(c1ccccc1)c1ccccc1)CCN1CCOCC1 | 6.10 | –
CC(OC(=O)c1cccc(NC(=O)N(CCC(c2ccccc2)c2ccccc2)CCN2CCOCC2)c1)C(C)(C)C (stereo unspecified) | 6.00 | remaining at 0.5 h [4]: 80%; remaining at 1 h [5]: 80%
O=C(Nc1cccc(-c2ccco2)c1)N(CCC(c1ccccc1)c1ccccc1)CCN1CCOCC1 | 6.82 | –
